Assay results taken from PubChem BioAssay.
A number with no mark means an inactive call. Results filed as inconclusive are left out. Activity calls are given as the source filed them.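 Rule for the calls, unless noted: active = RAM network inhibition above 8.4% in each of two replicates, 3 SD over the compound average; inconclusive = above 8.4% inhibition in only one replicate; inactive = 8.4% inhibition or less in each replicate.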

Columns and labels:
[1] = S. cerevisiae growth inhibition in permissive medium (OD615), pilot counter-assay for S. cerevisiae lifespan shortening project, permissive growth control (AID 705;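 active = growth inhibition above 25% in both replicates, a cutoff set 3 SD above the mean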); details: OD615, 24 h, at 10 µM, hits give high values
Outline: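 Timing: 24 h exposure, 30 °C / Material: Saccharomyces cerevisiae strain carrying genetically modified DeaD replicative-lifespan system / Signal: OD at 615 nm / Compound: 10 µM single dose, 0.25% DMSO / Medium: SC raffinose/galactose permissive medium / Evaluation: reduction in yeast growth (OD615)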

[2] = S. cerevisiae growth inhibition in restrictive medium, OD615, pilot screen, restrictive growth control, yeast lifespan reduction project (AID 706;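 active = growth inhibition above a set limit, 3 SD over mean compound inhibition, in both replicates, cut at about 43% in these data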;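 note: modified DeaD lifespan yeast strain shifted to restrictive glucose medium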); details: OD615, 48 h, at 10 µM, hits give high values
Outline: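 System: Engineered S. cerevisiae DeaD strain | Detection: OD615 | Buffer or medium: CSMM-D glucose medium | Doses: 10 µM compound, 0.25% DMSO | Timing: 4 h pre-growth plus 48 h compound exposure, 30 °C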

[3] = doxorubicin toxicity protection in MRP-1 cells – H69AR cells, CellTiter-Glo, duplicate, MRP-1 activator project, pilot screen (AID 807;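 active = viability increase at or above a cutoff of the median across tested compounds plus 3 SD, cut at about 8.5% in these data, passing the limit was not always enough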;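 note: compound pretreatment 18-22 h then 72 h combined with doxorubicin; 0% = doxorubicin alone and 100% = vehicle without doxorubicin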); details: H69AR viability with doxorubicin, CellTiter-Glo luminescence; at 10 µM; hits give high values
[4] = viability of HCT116 without oncogenic beta-catenin – human colon tumor cells, pilot screen (AID 823;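 active = cell viability at or below a set limit in both duplicate runs, the limit being the all-compound median minus 4 SD, cut at about 23% in these data, passing the limit was not always enough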;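 note: 0% = wells killed by 20 µM Hyamine and 100% = untreated DMSO cell wells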); details: HCT116 beta-catenin knockout viability, CellTiter-Glo, 60 h; at 10 µM; hits give low values
[5] = viability of PTEN-null HCT116 cells – cell-based, HCT116 clonal line, CellTiter-Glo, pilot screen (AID 824;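 active = viability at or below 27.92% in each of two runs, the all-compound median minus 4 SD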;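 note: 0% = 20 µM Hyamine control and 100% = vehicle cell control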); details: HCT116 PTEN-deleted viability, 60 h, at 10 µM, hits give low values
[6] = RAM pathway blockade in budding yeast – dse1pr::URA3 reporter, 5-FOA selection, pilot screen (AID 869;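 active = inhibition over a set limit, the all-compound mean plus 3 SD, in both replicate runs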;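 note: 0% = DMSO wells with no growth and 100% = 10 µM 1-NA-PP1 with full growth; RAM network block rescues cells from 5-FOA so hits raise OD615 growth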); details: S. cerevisiae dse1pr::URA3 5-FOA growth, OD615, 2 d; at 10 µM; hits give high values; strain carries analog-sensitive mutant Cbk1 kinase
[7] = RAM signaling pathway blockade in yeast – S. cerevisiae, Pdr1DBD-CYC8 efflux-inhibited sensitized strain, primary screen (AID 1298);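 note: 0% = DMSO untreated cells without growth and 100% = 10 µM 1-NA-PP1 full growth; higher means more yeast growth rescued from 5-FOA killing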; details: S. cerevisiae cbk1-as DSE1-URA3 strain, 5-FOA growth OD615, 2 d; at 50 µM; hits give high values

SMILES | growth inhibition [1] [%] | growth inhibition [2] [%] | viability increase [3] [%] | viability [4] [%] | viability [5] | inhibition [6] [%] | RAM network inhibition [7] [%]
Cc1cc(C)c(S(=O)(=O)NCCCN2CCOCC2)cc1Br | -7.38 | -14.8 | -2.34 | 91.8 | 90.9% | 0.75 | 0.92
COc1ccc(C(=O)NCC(c2cccnc2)N2CCN(c3ccc(F)cc3)CC2)cc1OC (configuration not stated) | -12.2 | -0.995 | -3.89 | 88.9 | 80.8% | 1.82 | 4.32
Cc1noc(C(=O)N2CC3(C)CC2CC(C)(C)C3)c1Cl (configuration not stated) | -13 | -13.2 | 0.45 | 82.9 | 83% | -0.145 | 5.28
O=C(Nc1nc2c(Cl)ccc(Cl)c2s1)c1ccco1 | -22 | -3.32 | -6.22 | 90.1 | 85.2% | 1.41 | 2.84
CCOC1CCCCC1NS(=O)(=O)c1ccc(Cl)cc1 (configuration not stated) | -3.5 | 1.71 | -3.23 | 99.3 | 91.7% | 1.5 | 2.71
CCOCCCNC(=O)Cn1nc(-c2ccccc2)ccc1=O | -19.8 | -7.81 | 1.86 | 105 | 91.7% | 0.165 | -0.58
COc1ccc(C(=O)Nc2ccccc2C(=O)NCCCn2ccnc2)cc1 | -1.82 | -2.64 | -0.82 | 95.1 | 92.9% | 0.715 | 2.86
O=C(CC(c1ccccc1)c1ccccc1)Nc1ncn[nH]1 | -5.6 | 9.86 | 4.51 | 100 | 90.1% | -0.035 | 3.78
CCCS(=O)(=O)n1nc(-c2ccc(OC)cc2OC)cc1N | -6.52 | -22.5 | -2.51 | 101 | 102% | -0.255 | 4.63
Cc1cc2oc(C(=O)Nc3cccnc3)c(C)c2cc1C | 7.22 | 6.46 | -1.32 | 90.1 | 87% | 0.52 | 1.77
CCOC(=O)CSC1=C(C#N)C(c2ccccc2OC)CC(=O)N1 (configuration not stated) | -14 | -1.51 | -6.53 | 27.5 | 27.4% (active) | 0.27 | -0.77
O=S(=O)(c1cccc(-n2cnnn2)c1)N1CCOCC1 | -5.21 | -3.17 | -1.69 | 94.3 | 93% | 1.6 | 2.96
C=CCc1ccccc1OCC(O)CN1CCN(c2ccccc2OC)CC1 (configuration not stated) | -21.5 | -25 | -4.59 | 56.3 | 63.5% | 1.39 | 4.75
Cc1occc1C(=O)NCc1ccc2c(c1)OCO2 | -7.06 | 3.86 | 0.84 | 101 | 99.2% | 1.78 | 1.93
COc1ccc(C)cc1S(=O)(=O)NC1CCCCC1 | -9.02 | -4.09 | -0.23 | 101 | 101% | 0.525 | 6.79
COC(=O)c1ccccc1NC(NC(=O)c1ccco1)C(=O)c1ccc(C)cc1 (configuration not stated) | -0.235 | -5.5 | -4.41 | 79 | 70.3% | 4.25 | 7.66
COC(=O)CSC1=C(C#N)C(c2cccc(OC)c2)CC(=O)N1 (configuration not stated) | -12.2 | -5.83 | -3.93 | 89.1 | 90.3% | 0.41 | -1.62
Cc1ccc(N(CC(O)CN2CCCC2)S(=O)(=O)c2ccccc2)cc1 (configuration not stated) | -1.29 | -3.1 | -2.89 | 94.2 | 91.2% | -0.105 | 5.78

SMILES | growth inhibition [1] [%] | growth inhibition [2] [%] | viability increase [3] [%] | viability [4] [%] | viability [5] | inhibition [6] [%] | RAM network inhibition [7] [%]
COC(=O)C1=C(C)OC(N)=C(C#N)C1c1ccccc1F (configuration not stated) | -9.68 | -3.74 | -3.38 | 94.9 | 98.1% | -0.37 | -0.76
COc1cccc(-c2nnc(SCC(=O)N3CC(C)CC(C)C3)o2)c1 (configuration not stated) | -6.77 | -0.75 | -3.25 | 98 | 90.5% | 0.535 | 0.7
Cn1cnnc1SCC(=O)c1ccc2c(c1)CCCC2 | -1.79 | 12.5 | -1.07 | 105 | 96.6% | 0.17 | 4.35
COC(=O)c1c(NC(=O)CCN2CCOCC2)sc2c1CCCC2 | -1.47 | -2.81 | -6.91 | 88.4 | 89.7% | 0.935 | 4.32
CC(C)c1ccc(NC(=O)C(c2ccccc2)N2CCOCC2)cc1 (configuration not stated) | -0.695 | 0.125 | 1.44 | 91.3 | 83.6% | 0.515 | 0.47
CCC(=O)c1ccc(CCCCCC(=O)O)s1 | 4.35 | -7.41 | -0.1 | 98.2 | 98.7% | 1.34 | 3.2
CCOc1cccc(=O)c2c(C)n(CC3CCCO3)c(C)c12 (configuration not stated) | -3.19 | -1.17 | -2.8 | 92.5 | 90.4% | 0.73 | -1.39
Cc1nc2sc(C(c3ccc(C(C)C)cc3)N3CCN(CCO)CC3)c(O)n2n1 (configuration not stated) | -9.91 | -9.61 | -0.75 | 97 | 98.1% | 1.58 | 2.77
O=c1c2cc(-c3ccccc3)sc2ncn1/N=C/c1ccco1 | -7.51 | 0.525 | -2.49 | 96.6 | 82% | 1.5 | 5.9
CCC(=O)Nc1nc2ccc3nc(C)sc3c2s1 | -5.17 | 32.5 | -4.98 | 75.3 | 81.1% | 0.415 | 2.94
Cc1ccc(S(=O)(=O)NCC(=O)N2CCC(C)CC2)cc1 | -17.5 | -28.3 | 0.72 | 104 | 107% | 0.475 | 4.08
COc1ccc(CCNC(=O)c2c(O)c3c([nH]c2=O)CCCC3)cc1 | -0.92 | -15.2 | -0.72 | 97.1 | 90% | 1.77 | 4.09
COc1cc(O)c(NC(C)=O)c2nonc12 | -5.37 | 5.21 | 0 | 101 | 107% | -0.845 | -1.46
Cc1cc(Nc2ccc(C(C)C)cc2)n2ncnc2n1 | -6.6 | 7.39 | -0.35 | 95.2 | 85.2% | 0.465 | 5.75
Cc1ccc(-n2nc(C)c3c(C)c(CCC(=O)NCc4ccco4)c(C)nc32)cc1 | -15 | -9.24 | -3.52 | 84.7 | 75.5% | 0.985 | 4.13
O=C(Cn1c(N2CCN(c3ccccc3)CC2)nc2ccccc21)c1ccccc1 | -10.3 | -9.96 | -3.76 | 84.3 | 93.6% | 2.6 | 4.62
Clc1cccc(CSc2nnc(-c3ccccn3)n2Cc2ccco2)c1 | -8.18 | 21.1 | -1.98 | 71.4 | 75.3% | 1.69 | 12.3
C=CCNC(=O)C1CC(=O)N(c2ccc(Br)cc2)C1 (configuration not stated) | -16.9 | -14.1 | -1.65 | 95.5 | 95.3% | 0.655 | 0.56
